Measurements published in ChEMBL document CHEMBL3745601 (Medchemcomm, 2015).

Assays:
Adenosine receptor A2a [1] = target: T1, Adenosine receptor A2a (Homo sapiens, UniProt P29274); experiment: Displacement of [3H]2-[p(2-carboxyethyl)phenyl-ethylamino]-5'-N-ethylcarboxamido-adenosine from human adenosine A2A receptor stably expressed in HEK293 cell membrane by radioligand binding assay; type: cell membranes
[2] = target: T2, Adenosine receptor A1 (Homo sapiens) (UniProt P30542); experiment: Displacement of [3H]N6-R-phenylisopropyladenosine from human adenosine A1 receptor stably expressed in CHO cell membrane at 10 uM by radioligand binding assay; type: cell membranes
T2 sequence (whole entry): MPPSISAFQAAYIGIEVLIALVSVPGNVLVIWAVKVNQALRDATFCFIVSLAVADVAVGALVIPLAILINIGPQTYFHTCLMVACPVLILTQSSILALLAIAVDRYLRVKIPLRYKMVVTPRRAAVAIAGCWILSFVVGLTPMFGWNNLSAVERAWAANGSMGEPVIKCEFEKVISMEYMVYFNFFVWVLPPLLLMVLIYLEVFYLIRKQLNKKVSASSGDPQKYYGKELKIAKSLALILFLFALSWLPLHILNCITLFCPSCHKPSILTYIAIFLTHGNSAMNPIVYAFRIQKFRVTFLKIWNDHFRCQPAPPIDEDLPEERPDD

Adenosine receptor A3 [3] = target: T3, Adenosine receptor A3 (Homo sapiens, UniProt P0DMS8); experiment: Displacement of [125I]N6-(4-amino-3-iodobenzyl)adenosine-5'-N-methyl-uronamide from human adenosine A3 receptor stably expressed in CHO cell membrane by radioligand binding assay; type: cell membranes
T3 sequence (P0DMS8 whole entry): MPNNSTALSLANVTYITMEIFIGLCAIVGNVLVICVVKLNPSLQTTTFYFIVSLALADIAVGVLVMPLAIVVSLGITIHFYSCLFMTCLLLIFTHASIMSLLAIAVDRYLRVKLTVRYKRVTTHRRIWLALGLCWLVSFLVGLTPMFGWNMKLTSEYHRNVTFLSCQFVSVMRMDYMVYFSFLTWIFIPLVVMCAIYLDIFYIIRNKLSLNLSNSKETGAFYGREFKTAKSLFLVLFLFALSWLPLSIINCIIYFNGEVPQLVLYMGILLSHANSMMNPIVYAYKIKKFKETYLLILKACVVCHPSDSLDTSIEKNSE

Adenosine receptor A2a [4] = target: T1, Adenosine receptor A2a; experiment: Displacement of [3H]2-[p(2-carboxyethyl)phenyl-ethylamino]-5'-N-ethylcarboxamido-adenosine from human adenosine A2A receptor stably expressed in HEK293 cell membrane at 10 uM by radioligand binding assay; type: cell membranes
Mus musculus [5] = experiment: Antineuropathic pain activity in mouse chronic constriction injury model of neuropathic pain assessed as reversal of reduction in paw withdrawal threshold of ipsilateral hind paw at 3 umol/kg, po dosed on day 7 after sciatic nerve ligation and measured at 3 hrs; type: functional; design: scale not given: the % may be the effect or the level left
In short: (§1)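 Paw withdrawal threshold (g) measured at 1 h or 3 h after treatment, at day 7 (D7/BL) and at D0. % effect = [PWT at post-treatment time − PWT at D7/BL] / [PWT at D0 − PWT at D7/BL] × 100. Significance set at P<0.05. Procedures otherwise follow earlier work under IASP/NIH animal welfare guidelines.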

Mus musculus [6] = experiment: Antineuropathic pain activity in mouse chronic constriction injury model of neuropathic pain assessed as reversal of reduction in paw withdrawal threshold of ipsilateral hind paw at 3 umol/kg, po dosed on day 7 after sciatic nerve ligation and measured at 1 hrs; type: functional; in short: as §1
Mus musculus [7] = experiment: Induction of mechano-allodynia in mouse chronic constriction injury model of neuropathic pain assessed as paw withdrawal threshold on contralateral side at 3 umol/kg, po; type: organism-based; settings: in vivo
Mus musculus [8] = experiment: Antineuropathic pain activity in mouse chronic constriction injury model of neuropathic pain assessed as reversal of reduction in paw withdrawal threshold of ipsilateral hind paw at 1 umol/kg, po dosed on day 7 after sciatic nerve ligation and measured at 1 and 3 hrs; type: functional; in short: as §1
Adenosine receptor A3 [9] = target: T4, Adenosine receptor A3 (Mus musculus, UniProt Q61618); experiment: Displacement of [125I]N6-(4-amino-3-iodobenzyl)adenosine-5'-N-methyl-uronamide from mouse adenosine A3 receptor stably expressed in CHO cell membrane by radioligand binding assay; type: cell membranes
T4 sequence (Q61618 whole entry): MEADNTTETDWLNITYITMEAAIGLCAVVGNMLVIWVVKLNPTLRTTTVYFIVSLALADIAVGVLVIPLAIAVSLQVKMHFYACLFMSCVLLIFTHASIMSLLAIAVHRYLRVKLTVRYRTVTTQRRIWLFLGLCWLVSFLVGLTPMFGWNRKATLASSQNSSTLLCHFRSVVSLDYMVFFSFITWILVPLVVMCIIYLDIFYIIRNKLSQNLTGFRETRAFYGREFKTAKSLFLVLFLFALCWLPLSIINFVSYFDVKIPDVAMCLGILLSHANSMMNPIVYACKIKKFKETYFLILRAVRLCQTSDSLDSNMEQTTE

PC-12 = experiment: Displacement of [3H]DTG from rat sigma 2 receptor in PC12 cells incubated for 2 hrs by liquid scintillation counting method; type: cell-based; settings: dose or concentration not given here
[10] = target: Translocator protein (Rattus norvegicus) (UniProt P16257); experiment: Displacement of [3H]flunitrazepam from rat brain benzodiazepine receptor TSPO incubated for […] by liquid scintillation counting method
Translocator protein (Rattus norvegicus), sequence (P16257 whole entry, looked up): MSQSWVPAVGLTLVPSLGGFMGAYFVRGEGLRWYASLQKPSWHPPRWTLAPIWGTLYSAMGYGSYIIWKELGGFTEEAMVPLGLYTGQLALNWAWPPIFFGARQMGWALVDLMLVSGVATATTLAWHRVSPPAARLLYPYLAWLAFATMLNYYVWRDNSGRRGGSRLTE

Homo sapiens = species on record: Homo sapiens; experiment: Selectivity ratio for human A3 adenosine receptor to human A2A adenosine receptor
[11] = target: Histamine H2 receptor (Homo sapiens) (UniProt P25021); experiment: Displacement of [3H]tiotidine from H2 histamine receptor (unknown origin) expressed in cells at 10 uM incubated for […] by scintillation counting method; type: cell-based
Histamine H2 receptor (Homo sapiens), sequence (P25021 whole entry): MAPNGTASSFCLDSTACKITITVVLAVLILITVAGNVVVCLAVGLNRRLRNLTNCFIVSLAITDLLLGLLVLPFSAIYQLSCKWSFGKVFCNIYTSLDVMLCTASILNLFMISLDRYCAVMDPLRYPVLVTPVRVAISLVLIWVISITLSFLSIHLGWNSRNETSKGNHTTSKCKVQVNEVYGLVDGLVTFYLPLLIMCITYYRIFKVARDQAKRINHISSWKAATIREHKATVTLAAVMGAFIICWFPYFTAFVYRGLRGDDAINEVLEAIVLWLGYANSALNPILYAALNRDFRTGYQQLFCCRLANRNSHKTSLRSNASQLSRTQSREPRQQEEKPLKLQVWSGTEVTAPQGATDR

T1 sequence (P29274 whole entry): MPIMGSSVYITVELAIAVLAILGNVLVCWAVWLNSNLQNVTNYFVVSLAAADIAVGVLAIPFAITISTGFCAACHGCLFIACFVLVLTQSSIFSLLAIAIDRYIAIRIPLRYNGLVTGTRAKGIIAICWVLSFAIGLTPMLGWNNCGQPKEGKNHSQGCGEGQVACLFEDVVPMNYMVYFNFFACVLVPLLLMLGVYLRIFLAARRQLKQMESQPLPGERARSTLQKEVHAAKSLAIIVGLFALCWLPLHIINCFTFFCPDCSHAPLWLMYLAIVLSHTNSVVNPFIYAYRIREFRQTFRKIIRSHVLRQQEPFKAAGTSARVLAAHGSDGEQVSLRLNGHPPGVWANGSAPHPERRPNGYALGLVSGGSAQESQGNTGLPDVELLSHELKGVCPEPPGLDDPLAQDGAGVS

inhibition [2]	Ki (Adenosine receptor A3 [3])	inhibition (Adenosine receptor A2a [4])	Compound	Activity (Mus musculus [5])	Emax at 3 µmol/kg (Mus musculus [6])	Activity (Mus musculus [7])	further results
93%	0.85 nM	–	CNC(=O)[C@@]12C[C@@H]1[C@@H](n1cnc3c(NCCc4ccccc4)nc(N=[N+]=[N-])nc31)[C@H](O)[C@@H]2O	–	–	–	Ki (Adenosine receptor A2a [1]): 1110 nM
58%	6.66 nM	–	CNC(=O)[C@@]12C[C@@H]1[C@@H](n1cnc3c(NCCc4ccccc4)nc(-n4cc(-c5ccc(Cl)s5)nn4)nc31)[C@H](O)[C@@H]2O	82.9%	94.1%	Non-toxic	–
29%	1.84 nM	26%	CNC(=O)[C@@]12C[C@@H]1[C@@H](n1cnc3c(NC)nc(-n4cc(-c5ccccn5)nn4)nc31)[C@H](O)[C@@H]2O	21.1%	60.9%	Non-toxic	–
–	0.95 nM	31%	CNC(=O)[C@@]12C[C@@H]1[C@@H](n1cnc3c(NC)nc(-n4cc(-c5ccccc5Cl)nn4)nc31)[C@H](O)[C@@H]2O	7.9%	69.1%	Non-toxic	–
68%	0.91 nM	42%	CNC(=O)[C@@]12C[C@@H]1[C@@H](n1cnc3c(NCCc4ccccc4)nc(I)nc31)[C@H](O)[C@@H]2O	–	–	–	–
–	0.54 nM	1%	CNC(=O)[C@@]12C[C@@H]1[C@@H](n1cnc3c(NC)nc(N=[N+]=[N-])nc31)[C@H](O)[C@@H]2O	–	–	–	–
–	1.08 nM	–	CNC(=O)[C@@]12C[C@@H]1[C@@H](n1cnc3c(NCc4cccc(Cl)c4)nc(N=[N+]=[N-])nc31)[C@H](O)[C@@H]2O	–	–	–	Ki (Adenosine receptor A2a [1]): 2770 nM
–	1.22 nM	11%	CCNc1nc(I)nc2c1ncn2[C@H]1[C@H](O)[C@H](O)[C@]2(C(=O)NC)C[C@H]12	–	–	–	–
–	0.96 nM	35%	CNC(=O)[C@@]12C[C@@H]1[C@@H](n1cnc3c(NC)nc(-n4cc(-c5ccccc5)nn4)nc31)[C@H](O)[C@@H]2O	27.5%	77.4%	Non-toxic	–
12%	1.25 nM	40%	CNC(=O)[C@@]12C[C@@H]1[C@@H](n1cnc3c(NC)nc(-n4cc(-c5cc6ccccc6o5)nn4)nc31)[C@H](O)[C@@H]2O	22.3%	74%	Non-toxic	–
–	0.69 nM	11%	CCNc1nc(N=[N+]=[N-])nc2c1ncn2[C@H]1[C@H](O)[C@H](O)[C@]2(C(=O)NC)C[C@H]12	–	–	–	–
–	0.85 nM	46%	CNC(=O)[C@@]12C[C@@H]1[C@@H](n1cnc3c(NC4CCC4)nc(N=[N+]=[N-])nc31)[C@H](O)[C@@H]2O	–	–	–	–

The next lines start with the molecule.

Compound	inhibition [2]	Ki (Adenosine receptor A3 [3])	inhibition (Adenosine receptor A2a [4])	Activity (Mus musculus [5])	Emax at 3 µmol/kg (Mus musculus [6])	Activity (Mus musculus [7])	further results
CNC(=O)[C@@]12C[C@@H]1[C@@H](n1cnc3c(NC)nc(-n4cc(-c5ccc(F)c(F)c5)nn4)nc31)[C@H](O)[C@@H]2O	–	1.06 nM	39%	27%	75.2%	Non-toxic	–
CNC(=O)[C@@]12C[C@@H]1[C@@H](n1cnc3c(NCc4cccc(Cl)c4)nc(-n4cc(-c5ccc(Cl)s5)nn4)nc31)[C@H](O)[C@@H]2O	–	9.02 nM	–	91%	94.7%	Non-toxic	inhibition in vivo at 1 µmol/kg (Mus musculus [8]): 70%
CNC(=O)[C@@]12C[C@@H]1[C@@H](n1cnc3c(NC)nc(-n4cc(-c5ncccn5)nn4)nc31)[C@H](O)[C@@H]2O	14%	3.48 nM	27%	36.2%	92.7%	Non-toxic	Ki (Adenosine receptor A3 [9]): 334 nM
CNC(=O)[C@@]12C[C@@H]1[C@@H](n1cnc3c(NC)nc(-n4cc(-c5ccc(Br)s5)nn4)nc31)[C@H](O)[C@@H]2O	–	0.58 nM	7%	13.5%	69.1%	Non-toxic	–
CNC(=O)[C@@]12C[C@@H]1[C@@H](n1cnc3c(NC)nc(-n4cc(-c5cnn(C)c5)nn4)nc31)[C@H](O)[C@@H]2O	2%	2.16 nM	1%	19.1%	82.5%	Non-toxic	–
CNC(=O)[C@@]12C[C@@H]1[C@@H](n1cnc3c(NC4CCC4)nc(I)nc31)[C@H](O)[C@@H]2O	–	1.53 nM	–	–	–	–	Ki (Adenosine receptor A2a [1]): > 10000 nM
CNC(=O)[C@@]12C[C@@H]1[C@@H](n1cnc3c(NC)nc(-n4cc(-c5ccc(Cl)s5)nn4)nc31)[C@H](O)[C@@H]2O	27%	0.73 nM	34%	8.4%	66.8%	Non-toxic	inhibition (PC-12): 62%; inhibition [10]: 54%
CNC(=O)[C@@]12C[C@@H]1[C@@H](n1cnc3c(NC)nc(-n4cc(-c5cnccn5)nn4)nc31)[C@H](O)[C@@H]2O	25%	2.21 nM	8%	26.6%	76.6%	Non-toxic	–
CNC(=O)[C@@]12C[C@@H]1[C@@H](n1cnc3c(NC4CCC4)nc(-n4cc(-c5ccc(Cl)s5)nn4)nc31)[C@H](O)[C@@H]2O	–	7.05 nM	–	85.2%	90.7%	Non-toxic	–
CNC(=O)[C@@]12CC1[C@@H](n1cnc3c(NC)nc(C#Cc4ccccc4)nc31)[C@H](O)[C@@H]2O (single isomer, unassigned)	–	–	–	–	–	–	Selectivity ratio (Homo sapiens): > 3000
CCNc1nc(-n2cc(-c3ccc(Cl)s3)nn2)nc2c1ncn2[C@H]1[C@H](O)[C@H](O)[C@]2(C(=O)NC)C[C@H]12	–	1.22 nM	32%	17.9%	84.9%	Non-toxic	–
CNC(=O)[C@@]12C[C@@H]1[C@@H](n1cnc3c(NC)nc(-n4cc(-c5ccco5)nn4)nc31)[C@H](O)[C@@H]2O	–	0.96 nM	51%	21.1%	65.3%	Non-toxic	inhibition [11]: 50%; inhibition (PC-12): 50%
